Experimental data published in PubChem BioAssay.
The source made the active and inactive calls.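 Rule for the calls, unless noted: active = viability at or below 30% in both replicate assays; inconclusive = viability at or below 30% in just one of the two assays; inactive = the rest.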

Key:
[1] = SK-BR-3 cell growth inhibitors, pilot screen, 24 h, human (AID 572;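 active = viability at or below 10% of carrier control in both of two separate runs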;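 note: compound exposure lasted between 18 and 24 h rather than exactly 24 h; 100% = carrier-treated control wells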); settings: SK-BR-3 viability, CellTiter-Glo luminescence, at 10 µM, stronger effect = lower value
[2] = HUVEC growth inhibition – cell-based, human, primary screen (AID 575); settings: HUVEC proliferation, CellTiter-Glo luminescence, 72 h; at 10 µM; stronger effect = lower value;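 note: 100% = median of untreated cell wells with 0.1% DMSO on each plate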
Outline: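 system = HUVEC primary cells | amount = 1250 cells/well | buffer or medium = supplemented EBM, 2% fetal bovine serum | dosing = single-point 10 µM, DMSO 0.1% final | times = 72 h compound incubation | detection = CTG luminescence | read-out = % viability relative to median vehicle-well signal on each plate | control set = vehicle and MePR control wells | format = collagen-coated 384-well format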

[3] = growth inhibitors of H69AR lung tumor, primary screen, human, duplicate replicates (AID 580;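 active = viability at or under a set limit in both replicates, limit being median viability minus 3 SD, cut at about 48% in these data, passing the limit was not always enough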;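 note: 100% = mean luminescence of untreated wells and 0% = no signal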); settings: H69AR lung tumor cells viability, ATP luminescence, 72 h; at 10 µM; stronger effect = lower value
[4] = reversal of MRP1-mediated doxorubicin resistance, pilot screen, H69AR cells, doxorubicin co-treatment (AID 601;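 active = viability loss from added drug above about 55%, and viability with drug at most 40%, in both replicates, limit read from the data, passing the limit was not always enough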); settings: CellTiter-Glo, 72 h, at 10 µM; for differential viability (reversal): stronger effect = higher value
[5] = 384-well plate pilot, post-Golgi transport modulator project, inhibition of yeast transport mutant growth (AID 636; in the data active = inhibition above about 31%); settings: absorbance 615 nm, about 18 h, stronger effect = higher value
[6] = growth suppression of yeast trafficking mutant, preliminary HTS, modulators of trafficking downstream of Golgi apparatus project, 1536-format plate, OD 615 nm (AID 637; in the data active = inhibition above about 30%); settings: yeast transport mutant growth, absorbance 615 nm, 18 h; stronger effect = higher value
[7] = H69AR cells + 2 uM doxorubicin, measured here: viability with 2 uM doxorubicin, stronger effect = lower value
[8] = H69AR cells, compound alone cytotoxicity

Row | Compound | viability [1] | viability [2] | viability [3] | differential viability (reversal) ([4]; H69AR cells + 2 uM doxorubicin) | viability [4, 7] | viability [4, 8] | inhibition [5] | inhibition [6]
1 | CNC(=O)c1ccc2nc(NC(C)=O)sc2c1 | 110% (inactive) | 102% (inactive) | 99.9% (inactive) | 9.57% (inactive) | 90.4% | 99.9% | -7.2% (inactive) | -0.36% (inactive)
2 | CCN(CC)C(=O)C1CCN(CC2CC=CCC2)CC1 (configuration not stated) | 97% (inactive) | 109% (inactive) | 94.8% (inactive) | -3.97% (inactive) | 98.7% | 94.8% | -2.93% (inactive) | -2.91% (inactive)
3 | Cc1c(OCC(F)(F)F)ccnc1CS(=O)c1nc2ccccc2[nH]1 (configuration not stated) | 99% (inactive) | 100% (inactive) | 93.8% (inactive) | 4.31% (inactive) | 89.5% | 93.8% | -1.69% (inactive) | 4.33% (inactive)
4 | CCc1nc2sc3ccccc3c(=O)c2c(=O)n1Cc1ccco1 | 73% (inactive) | 82.6% (inactive) | 77% (inactive) | 2.49% (inactive) | 74.5% | 77% | -3.77% (inactive) | 0.98% (inactive)
5 | O=C(NC1=NCCS1)c1ccc2c(c1)C(=O)N(Cc1ccco1)C2=O | 85% (inactive) | 94% (inactive) | 93.6% (inactive) | 1.83% (inactive) | 91.8% | 93.6% | -7.26% (inactive) | 4.73% (inactive)
6 | CC1=C(C(=O)Nc2ccccc2C)C(c2ccc(C)o2)N2C(=O)CSC2=N1 (configuration not stated) | 105% (inactive) | 106% (inactive) | 96.4% (inactive) | 8.25% (inactive) | 88.2% | 96.4% | -9.04% (inactive) | 2.26% (inactive)
7 | COc1cc(C(=O)Nc2cc(-c3ccccc3)[nH]n2)cc(OC)c1OC | 107% (inactive) | 68.3% (inactive) | 26% (active) | -45.8% (inactive) | 71.7% | 26% | -4.27% (inactive) | -1.27% (inactive)
8 | C=CCc1ccccc1OCC(O)CN1CCN(Cc2ccc3c(c2)OCO3)CC1 (configuration not stated) | 101% (inactive) | 73.8% (inactive) | 70.1% (inactive) | -5.96% (inactive) | 76% | 70.1% | 59.1% (active) | 58.4% (active)
9 | Cc1onc(-c2ccccc2)c1C(=O)NCCN1CCOCC1 | 94% (inactive) | 102% (inactive) | 98% (inactive) | 10.1% (inactive) | 87.9% | 98% | -4.93% (inactive) | -4% (inactive)
10 | O=C(CSc1oc(-c2ccco2)nc1S(=O)(=O)c1ccccc1)NCC1CCCO1 (configuration not stated) | 97% (inactive) | 99.7% (inactive) | 86.5% (inactive) | 5.96% (inactive) | 80.5% | 86.5% | 4.66% (inactive) | -0.16% (inactive)
11 | c1ccc(-c2cc(CSc3nc4ccccc4[nH]3)on2)cc1 | 94% (inactive) | 91.8% (inactive) | 102% (inactive) | 15.5% (inactive) | 86.5% | 102% | -6.13% (inactive) | 3.09% (inactive)
12 | COc1ccccc1CN1CC(C(=O)NCc2cccnc2)CC1=O (configuration not stated) | 134% (inactive) | 95.5% (inactive) | 91.5% (inactive) | 2.3% (inactive) | 89.2% | 91.5% | -2.99% (inactive) | 3.77% (inactive)
13 | CCOc1ccc(-c2c(C#N)c(N)nc3c2c(=O)n(C)c(=O)n3C)cc1OC | 114% (inactive) | 86% (inactive) | 94.7% (inactive) | 2.56% (inactive) | 92.1% | 94.7% | -6.44% (inactive) | 6.77% (inactive)
14 | CCCCc1ccc(NC(=O)N[C@H](C(=O)O)C(C)C)cc1 | 119% (inactive) | 82.6% (inactive) | 95% (inactive) | -0.205% (inactive) | 95.2% | 95% | -2.05% (inactive) | -5.32% (inactive)
15 | CCOc1ccccc1OCCCCN1CCCC1 | 87% (inactive) | 109% (inactive) | 91.5% (inactive) | 2.1% (inactive) | 89.4% | 91.5% | -2.21% (inactive) | -1.97% (inactive)
16 | CCCN1Cc2cccc(C(=O)NCc3cccs3)c2C1=O | 86% (inactive) | 111% (inactive) | 90.6% (inactive) | -0.255% (inactive) | 90.8% | 90.6% | -6% (inactive) | -1.45% (inactive)
17 | CCSCc1nnc(SCC(=O)Nc2cccc(SC)c2)n1C | 66% (inactive) | 84.3% (inactive) | 90.3% (inactive) | -14.9% (inactive) | 105% | 90.3% | -6.58% (inactive) | -0.18% (inactive)
18 | CCCCN1CN(S(=O)(=O)c2cccs2)c2nc3ccccc3nc21 | 97% (inactive) | 109% (inactive) | 83.7% (inactive) | -5.09% (inactive) | 88.8% | 83.7% | -10.1% (inactive) | -4.18% (inactive)
19 | Cn1c(=O)c2c(nc(N3CCN(c4ccccc4)CC3)n2CCCc2ccccc2)n(C)c1=O | 68% (inactive) | 90.6% (inactive) | 84.1% (inactive) | 1.85% (inactive) | 82.2% | 84.1% | -3.33% (inactive) | 7.09% (inactive)
20 | CC(C)NCC(O)COc1cccc2[nH]ccc12 (configuration not stated) | 111% (inactive) | 78.3% (inactive) | 99.2% (inactive) | -1.55% (inactive) | 101% | 99.2% | -3.25% (inactive) | -3.17% (inactive)
21 | Cn1nc(C(C)(C)C)cc1C(=O)NCc1ccc(N2CCCC2=O)cc1 | 87% (inactive) | 15.1% (active) | 99% (inactive) | -3.59% (inactive) | 103% | 99% | -5.34% (inactive) | 0.91% (inactive)
22 | CCCCn1cnc2c1c(=O)n(C)c(=O)n2C | 77% (inactive) | 100% (inactive) | 100% (inactive) | 11.1% (inactive) | 89% | 100% | 3.24% (inactive) | 0.18% (inactive)
23 | CCOc1cc(C2C(C#N)=C(N)Oc3n[nH]c(CC)c32)ccc1OCCN1CCOCC1 (configuration not stated) | 87% (inactive) | 95.6% (inactive) | 110% (inactive) | 11% (inactive) | 99% | 110% | 0.27% (inactive) | 0.32% (inactive)
24 | CCn1c(SCC(=O)Nc2cc(NC(C)=O)ccc2OC)nnc1-c1ccccn1 | 93% (inactive) | 89.6% (inactive) | 94.1% (inactive) | 8.36% (inactive) | 85.8% | 94.1% | -1.51% (inactive) | 2.1% (inactive)
